Laboratory results taken from ChEMBL document CHEMBL1153176, “2,6-Dithienyl-4-furyl pyridines: Synthesis, topoisomerase I and II inhibition, cytotoxicity, structure-activity relationship, and docking study” (Bioorg Med Chem Lett, 2010).
Where a name gives a salt, the structure may show the parent alone.

How the values were obtained:
[1] = target: DNA topoisomerase 2-alpha (Homo sapiens) (UniProt P11388); experiment: Inhibition of human topoisomerase 2 alpha-mediated relaxation of supercoiled pBR322 DNA at 100 uM after 30 mins by agarose gel electrophoresis
Chain of DNA topoisomerase 2-alpha (Homo sapiens) (P11388 whole entry): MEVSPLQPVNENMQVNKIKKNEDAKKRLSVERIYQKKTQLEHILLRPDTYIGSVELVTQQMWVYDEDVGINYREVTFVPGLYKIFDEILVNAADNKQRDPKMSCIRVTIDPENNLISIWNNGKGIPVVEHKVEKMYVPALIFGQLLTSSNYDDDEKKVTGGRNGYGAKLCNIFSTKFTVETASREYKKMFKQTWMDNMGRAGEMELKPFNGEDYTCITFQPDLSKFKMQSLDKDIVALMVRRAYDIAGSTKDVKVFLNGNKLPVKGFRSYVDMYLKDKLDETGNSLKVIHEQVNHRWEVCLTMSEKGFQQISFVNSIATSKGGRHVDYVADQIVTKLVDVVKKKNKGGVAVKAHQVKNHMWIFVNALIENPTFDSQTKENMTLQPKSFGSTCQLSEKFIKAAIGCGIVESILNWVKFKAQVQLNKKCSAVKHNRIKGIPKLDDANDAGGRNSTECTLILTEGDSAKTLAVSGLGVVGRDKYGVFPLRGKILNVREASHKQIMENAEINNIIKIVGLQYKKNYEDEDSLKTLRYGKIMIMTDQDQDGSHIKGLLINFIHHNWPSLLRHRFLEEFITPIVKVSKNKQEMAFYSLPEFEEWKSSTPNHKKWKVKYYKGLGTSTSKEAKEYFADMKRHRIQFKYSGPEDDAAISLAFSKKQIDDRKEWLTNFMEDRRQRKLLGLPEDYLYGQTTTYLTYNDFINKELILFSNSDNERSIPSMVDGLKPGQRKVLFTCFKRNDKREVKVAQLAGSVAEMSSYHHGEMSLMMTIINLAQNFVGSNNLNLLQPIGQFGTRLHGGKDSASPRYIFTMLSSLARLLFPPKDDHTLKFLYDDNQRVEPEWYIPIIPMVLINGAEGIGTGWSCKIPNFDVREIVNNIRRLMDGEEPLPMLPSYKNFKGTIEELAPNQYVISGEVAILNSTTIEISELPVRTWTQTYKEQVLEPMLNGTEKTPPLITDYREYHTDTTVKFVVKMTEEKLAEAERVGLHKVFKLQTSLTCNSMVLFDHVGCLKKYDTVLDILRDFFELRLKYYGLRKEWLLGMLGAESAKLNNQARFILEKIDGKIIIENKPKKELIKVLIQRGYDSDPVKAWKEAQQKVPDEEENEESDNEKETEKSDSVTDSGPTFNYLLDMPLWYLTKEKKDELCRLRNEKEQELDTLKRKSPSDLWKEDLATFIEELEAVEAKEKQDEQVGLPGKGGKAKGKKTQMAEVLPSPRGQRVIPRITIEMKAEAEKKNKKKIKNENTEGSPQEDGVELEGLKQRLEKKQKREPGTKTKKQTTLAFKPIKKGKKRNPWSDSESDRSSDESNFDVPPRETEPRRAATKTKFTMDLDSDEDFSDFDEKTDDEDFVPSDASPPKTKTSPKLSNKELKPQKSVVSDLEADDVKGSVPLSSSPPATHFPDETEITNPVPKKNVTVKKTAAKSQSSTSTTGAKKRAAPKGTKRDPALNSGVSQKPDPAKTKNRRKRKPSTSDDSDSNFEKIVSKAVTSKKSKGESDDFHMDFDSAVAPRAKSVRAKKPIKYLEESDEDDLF
In short: (§1)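 Human topo II (0.3 U) with 0.2 μg pBR322 in 50 mM Tris–HCl pH 8.0, 120 mM KCl, 10 mM MgCl2, 0.5 mM ATP, 0.5 mM DTT and BSA. Compound at 20 or 100 μM, 37 °C for 30 min. Stopped with 0.77% SDS/77 mM EDTA, run on 1% agarose at 1.5 V/cm for 10 h in TBE, stained with ethidium bromide.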

HCT-116 = experiment: Cytotoxicity against human HCT116 cells after 3 days; assay type: functional, cell-based; settings: HCT-116, 72 h
In short: (§2)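 Cells seeded at 2–4 × 10⁴ per well and held overnight at 37 °C, 5% CO₂ in medium with 10% FBS. On day 1 the medium was replaced with medium holding graded compound concentrations. Absorbance read at 450 nm. IC50 from a four-parameter logistic fit of the 450 nm readings.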

HeLa = experiment: Cytotoxicity against human HeLa cells after 3 days; assay type: functional, cell-based; settings: 72 h; in short: as §2
DU-145 = experiment: Cytotoxicity against human DU145 cells after 3 days; assay type: functional, cell-based; settings: DU-145, 72 h; in short: as §2
Bos taurus [2] = species: Bos taurus; experiment: Inhibition of calf thymus topoisomerase 1-mediated relaxation of supercoiled pBR322 DNA at 20 uM after 30 mins by agarose gel electrophoresis
In short: (§3)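 Compound at 20 or 100 μM, 37 °C for 30 min. Stopped with SDS/dye mix, run on 1% agarose in TBE for 10 h, stained with ethidium bromide (0.5 μg/mL).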

MDA-MB-231 = experiment: Cytotoxicity against human MDA-MB-231 cells after 3 days; assay type: functional, cell-based; settings: MDA-MB-231, 72 h; in short: as §2
[3] = target: DNA topoisomerase 2-alpha (Homo sapiens) (UniProt P11388); experiment: Inhibition of human topoisomerase 2 alpha-mediated relaxation of supercoiled pBR322 DNA at 20 uM after 30 mins by agarose gel electrophoresis; in short: as §1
MCF7 = experiment: Cytotoxicity against human MCF7 cells after 3 days; assay type: functional, cell-based; settings: MCF7, 72 h; in short: as §2
Bos taurus [4] = species: Bos taurus; experiment: Inhibition of calf thymus topoisomerase 1-mediated relaxation of supercoiled pBR322 DNA at 100 uM after 30 mins by agarose gel electrophoresis; in short: as §3

| SMILES | inhibition [1] | IC50 (HCT-116) | IC50 (HeLa) | IC50 (DU-145) | inhibition (Bos taurus [2]) | IC50 (MDA-MB-231) | inhibition [3] | IC50 (MCF7) | inhibition (Bos taurus [4]) |
| --- | --- | --- | --- | --- | --- | --- | --- | --- | --- |
| Clc1ccc(-c2cc(-c3ccsc3)nc(-c3cccs3)c2)o1 | 55% | > 100 µM | 43.7 µM | > 100 µM | 12% | 26.8 µM | 7% | > 100 µM | 50% |
| Cc1ccsc1-c1cc(-c2ccco2)cc(-c2sccc2C)n1 | 23% | > 100 µM | 35.8 µM | 98.2 µM | 88% | 38.3 µM | 14% | > 100 µM | 92% |
| Cc1ccc(-c2cc(-c3cccs3)nc(-c3cccs3)c2)o1 | 8% | – | – | – | 0% | – | 0% | – | 3% |
| Cc1ccsc1-c1cc(-c2ccco2)cc(-c2cccs2)n1 | 28% | 56.4 µM | 17.9 µM | > 100 µM | 12% | 59.6 µM | 9% | > 100 µM | 51% |
| c1csc(-c2cc(-c3ccoc3)cc(-c3cccs3)n2)c1 | 70% | 50.6 µM | 8.62 µM | > 100 µM | 0% | 23.6 µM | 15% | > 100 µM | 0% |
| Cc1ccc(-c2cc(-c3cccs3)nc(-c3cc(C)sc3C)c2)o1 | 0% | – | – | – | 0% | – | 0% | – | 5% |
| Cc1ccc(-c2cc(-c3ccsc3)nc(-c3ccsc3)c2)o1 | 5% | – | – | – | 0% | – | 0% | – | 0% |
| Clc1ccc(-c2cc(-c3cccs3)nc(-c3cccs3)c2)o1 | 35% | 95.5 µM | 55.2 µM | 88.1 µM | 12% | 54.8 µM | 0% | > 100 µM | 42% |
| c1coc(-c2cc(-c3ccsc3)nc(-c3cccs3)c2)c1 | 34% | – | – | – | 5% | – | 0% | – | 12% |
| Cc1ccsc1-c1cc(-c2ccoc2)cc(-c2cccs2)n1 | 3% | – | – | – | 3% | – | 7% | – | 9% |
| c1coc(-c2cc(-c3ccsc3)nc(-c3ccsc3)c2)c1 | 32% | – | – | – | 0% | – | 0% | – | 0% |
| c1cc(-c2cc(-c3ccsc3)nc(-c3ccsc3)c2)co1 | 12% | – | – | – | 0% | – | 4% | – | 0% |
| Cc1ccc(-c2cc(-c3cccs3)nc(-c3sccc3C)c2)o1 | 25% | – | – | – | 0% | – | 15% | – | 0% |
| Cc1ccc(-c2cc(-c3ccsc3)nc(-c3sccc3C)c2)o1 | 0% | – | – | – | 0% | – | 0% | – | 0% |
| Cc1ccsc1-c1cc(-c2ccoc2)cc(-c2ccsc2)n1 | 0% | – | – | – | 0% | – | 0% | – | 13% |
| Cc1ccc(-c2cc(-c3ccsc3)nc(-c3cc(C)sc3C)c2)o1 | 7% | – | – | – | 0% | – | 0% | – | 0% |
| Clc1ccc(-c2cc(-c3ccsc3)nc(-c3ccsc3)c2)o1 | 8% | – | – | – | 0% | – | 0% | – | 14% |
| Cc1ccsc1-c1cc(-c2ccco2)cc(-c2ccsc2)n1 | 58% | 51.1 µM | 19.2 µM | > 100 µM | 9% | 41.8 µM | 11% | > 100 µM | 52% |
| Cc1ccc(-c2cc(-c3ccsc3)nc(-c3cccs3)c2)o1 | 2% | – | – | – | 0% | – | 0% | – | 0% |
| CC[C@@]1(O)C(=O)OCc2c1cc1n(c2=O)Cc2cc3ccccc3nc2-1 [CAMPTOTHECIN] | – | 2.77 µM | 1.85 µM | 1.46 µM | 41% | 1.1 µM | – | 7.42 µM | 54% |
| COc1cc([C@@H]2c3cc4c(cc3[C@@H](O[C@@H]3O[C@@H]5CO[C@@H](C)O[C@H]5[C@H](O)[C@H]3O)[C@H]3COC(=O)[C@H]23)OCO4)cc(OC)c1O [ETOPOSIDE] | 73% | 17.9 µM | 8.43 µM | 21.1 µM | – | 16.9 µM | 36% | 18 µM | – |
| COc1cccc2c1C(=O)c1c(O)c3c(c(O)c1C2=O)C[C@@](O)(C(=O)CO)C[C@@H]3O[C@H]1C[C@H](N)[C@H](O)[C@H](C)O1 [DOXORUBICIN HYDROCHLORIDE] | – | – | 1.6 µM | 1.3 µM | – | 1.16 µM | – | – | – |
| Cc1ccsc1-c1cc(-c2ccoc2)cc(-c2sccc2C)n1 | 0% | – | – | – | 15% | – | 0% | – | 30% |
| c1csc(-c2cc(-c3ccoc3)cc(-c3ccsc3)n2)c1 | 18% | – | – | – | 0% | – | 1% | – | 0% |
